In ChEMBL document CHEMBL2380293, “Design, synthesis, and biological evaluation of novel histone deacetylase 1 inhibitors through click chemistry” (Bioorg Med Chem Lett, 2013):
Calls of active or inactive are those of the source. The rule behind the calls is not given here.

What was measured:
[1] = target: T1, Histone deacetylase 1 (Homo sapiens, UniProt Q13547); test: Inhibition of human recombinant HDAC1 incubated for 10 mins prior to substrate addition measured after 60 mins by spectrophotometric analysis
T1 sequence (Q13547 whole entry): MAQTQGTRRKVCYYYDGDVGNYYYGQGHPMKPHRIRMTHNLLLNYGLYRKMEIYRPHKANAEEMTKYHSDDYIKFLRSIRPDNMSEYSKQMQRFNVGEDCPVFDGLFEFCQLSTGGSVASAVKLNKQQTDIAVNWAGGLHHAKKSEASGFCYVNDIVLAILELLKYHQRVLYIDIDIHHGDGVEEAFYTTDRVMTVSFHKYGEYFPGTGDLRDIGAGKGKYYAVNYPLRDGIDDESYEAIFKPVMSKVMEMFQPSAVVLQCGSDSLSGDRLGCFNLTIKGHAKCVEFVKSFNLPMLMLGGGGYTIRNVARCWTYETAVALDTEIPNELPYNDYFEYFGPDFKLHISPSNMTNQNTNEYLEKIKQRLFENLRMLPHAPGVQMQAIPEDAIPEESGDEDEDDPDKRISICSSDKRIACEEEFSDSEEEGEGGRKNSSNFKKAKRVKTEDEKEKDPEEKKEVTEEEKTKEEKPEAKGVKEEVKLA

[2] = target: T2, Histone deacetylase 7 (Homo sapiens) (UniProt Q8WUI4); test: Inhibition of human recombinant HDAC7 at 10 uM incubated for 10 mins prior to substrate addition measured after 60 mins by spectrophotometric analysis
T2 sequence (whole entry): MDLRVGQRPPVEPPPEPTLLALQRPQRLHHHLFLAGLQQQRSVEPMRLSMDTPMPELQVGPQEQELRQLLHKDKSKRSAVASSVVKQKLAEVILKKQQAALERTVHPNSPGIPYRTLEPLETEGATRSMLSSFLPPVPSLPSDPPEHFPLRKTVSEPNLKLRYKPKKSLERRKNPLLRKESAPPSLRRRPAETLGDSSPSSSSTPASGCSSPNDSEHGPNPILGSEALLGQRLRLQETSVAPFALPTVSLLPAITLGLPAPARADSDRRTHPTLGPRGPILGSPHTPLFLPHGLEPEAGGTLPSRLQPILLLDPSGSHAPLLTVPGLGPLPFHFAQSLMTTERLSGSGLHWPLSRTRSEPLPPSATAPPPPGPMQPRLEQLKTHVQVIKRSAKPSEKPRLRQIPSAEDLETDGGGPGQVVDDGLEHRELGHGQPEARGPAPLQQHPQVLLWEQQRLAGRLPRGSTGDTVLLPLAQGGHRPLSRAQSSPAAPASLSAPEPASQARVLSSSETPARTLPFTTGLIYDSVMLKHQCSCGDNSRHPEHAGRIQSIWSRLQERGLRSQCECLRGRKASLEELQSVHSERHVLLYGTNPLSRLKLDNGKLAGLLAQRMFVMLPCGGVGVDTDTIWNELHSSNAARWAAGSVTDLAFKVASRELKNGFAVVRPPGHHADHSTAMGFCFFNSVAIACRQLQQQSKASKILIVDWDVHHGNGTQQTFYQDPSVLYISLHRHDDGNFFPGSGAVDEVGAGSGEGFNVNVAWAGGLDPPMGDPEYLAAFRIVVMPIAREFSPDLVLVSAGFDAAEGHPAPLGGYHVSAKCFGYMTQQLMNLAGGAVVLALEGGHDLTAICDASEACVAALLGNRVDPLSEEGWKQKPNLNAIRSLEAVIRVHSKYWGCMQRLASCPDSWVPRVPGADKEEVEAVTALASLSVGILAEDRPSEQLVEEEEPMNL
Procedure, shortened: (§1)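 Enzyme IC50 values are means of three experiments, with SAHA run as the positive control. Absence of activity was judged at 10 μM.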

[3] = test system: HUVEC; test: Growth inhibition of HUVEC at 10 uM by MTT assay; type: functional, cell-based; conditions: Homo sapiens
Procedure, shortened: (§2)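 MTT cell growth read-out, with SAHA as the positive control. GI50 values are means of three experiments. 10 μM was the concentration tested for scoring absence of activity.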

[4] = test system: HT-1080; test: Growth inhibition of human HT1080 cells by MTT assay; type: functional; procedure, shortened: as §2
[5] = test system: A-431; test: Growth inhibition of human A431 cells at 10 uM by MTT assay; type: functional, cell-based; procedure, shortened: as §2
[6] = test system: A549; test: Growth inhibition of human A549 cells at 10 uM by MTT assay; type: functional, cell-based; procedure, shortened: as §2
[7] = test system: DU-145; test: Growth inhibition of human DU145 cells at 10 uM by MTT assay; type: functional, cell-based; procedure, shortened: as §2
[8] = test system: HeLa; test: Growth inhibition of human HeLa cells at 10 uM by MTT assay; type: functional, cell-based; procedure, shortened: as §2
[9] = test system: BGC-823; test: Growth inhibition of human BGC823 cells at 10 uM by MTT assay; type: functional, cell-based; procedure, shortened: as §2
[10] = test system: A-431; test: Growth inhibition of human A431 cells by MTT assay; type: functional
[11] = test system: DU-145; test: Growth inhibition of human DU145 cells by MTT assay; type: functional
[12] = test system: BGC-823; test: Growth inhibition of human BGC823 cells by MTT assay; type: functional
[13] = test system: HT-1080; test: Growth inhibition of human HT1080 cells at 10 uM by MTT assay; type: functional, cell-based; procedure, shortened: as §2
[14] = test system: HUVEC; test: Growth inhibition of HUVEC by MTT assay; type: functional; conditions: Homo sapiens
[15] = test system: A549; test: Growth inhibition of human A549 cells by MTT assay; type: functional
[16] = test system: HeLa; test: Growth inhibition of human HeLa cells by MTT assay; type: functional
[17] = target: T1, Histone deacetylase 1; test: Inhibition of human recombinant HDAC1 at 10 uM incubated for 10 mins prior to substrate addition measured after 60 mins by spectrophotometric analysis; procedure, shortened: as §1

| SMILES | IC50 [1] | inhibition [2] | GI50 ([4]; Homo sapiens, HT-1080) | GI50 [11] | growth inhibition (GI) [3] | growth inhibition (GI) [6] | growth inhibition (GI) [8] | growth inhibition (GI) [9] | also measured |
| --- | --- | --- | --- | --- | --- | --- | --- | --- | --- |
| Cc1cc(C)cc(Cn2cc(CCCCC(=O)NO)nn2)c1 | 269 nM | inactive | 8650 nM | – | inactive | inactive | inactive | inactive | growth inhibition (GI) [5]: inactive; growth inhibition (GI) [7]: inactive |
| O=C(CCCCc1cn(Cc2ccc(Br)cc2)nn1)NO | 1600 nM | inactive | – | 7910 nM | – | inactive | inactive | inactive | GI50 [10]: 15400 nM; growth inhibition (GI) [13]: inactive |
| COc1ccc(Cn2cc(CCCCC(=O)NO)nn2)cc1 | 1850 nM | inactive | – | – | – | – | – | – | – |
| O=C(CCCCc1cn(Cc2ccc(F)c(Cl)c2)nn1)NO | 649 nM | inactive | 10200 nM | – | inactive | inactive | inactive | inactive | growth inhibition (GI) [7]: inactive |
| Cc1ccc(Cn2cc(CCCCC(=O)NO)nn2)cc1 | 440 nM | inactive | – | – | – | – | – | – | – |
| Cc1ccccc1Cn1cc(CCCCC(=O)NO)nn1 | 1050 nM | inactive | – | – | – | – | – | – | – |
| COc1cc(Br)c(Cn2cc(CCCCC(=O)NO)nn2)cc1OC | 862 nM | inactive | – | – | inactive | inactive | inactive | inactive | GI50 [10]: 17300 nM; growth inhibition (GI) [7]: inactive; growth inhibition (GI) [13]: inactive |
| O=C(CCCCc1cn(Cc2ccccn2)nn1)NO | 2570 nM | inactive | – | – | – | – | – | – | – |
| O=C(CCCCc1cn(Cc2ccccc2)nn1)NO | 1680 nM | inactive | – | – | – | – | – | – | – |
| CC(C)(C)c1ccc(Cn2cc(CCCCC(=O)NO)nn2)cc1 | 601 nM | inactive | 7370 nM | 7200 nM | inactive | inactive | inactive | inactive | growth inhibition (GI) [5]: inactive |
| O=C(CCCCCCC(=O)Nc1ccccc1)NO [VORINOSTAT] | – | – | – | – | – | – | – | – | GI50 [4]: 4870 nM |
| O=C(CCCCc1cn(Cc2c(Br)cc(Br)cc2Br)nn1)NO | – | inactive | – | – | – | – | – | – | inhibition [17]: inactive |
| O=C(CCCCc1cn(Cc2ccccc2F)nn1)NO | 1360 nM | inactive | – | – | – | – | – | – | – |
| O=C(CCCCc1cn(Cc2ccc3ccccc3n2)nn1)NO | 246 nM | inactive | 10200 nM | 4060 nM | inactive | inactive | inactive | inactive | growth inhibition (GI) [5]: inactive |

Further lines, with some results ahead:

| IC50 [1] | inhibition [2] | GI50 ([4]; Homo sapiens, HT-1080) | GI50 [11] | SMILES | growth inhibition (GI) [3] | growth inhibition (GI) [6] | growth inhibition (GI) [8] | growth inhibition (GI) [9] | also measured |
| --- | --- | --- | --- | --- | --- | --- | --- | --- | --- |
| 440 nM | inactive | – | – | O=C(CCCCc1cn(Cc2ccc(C(F)(F)F)cc2)nn1)NO | – | – | – | – | – |
| 107 nM | inactive | 4610 nM | 7230 nM | O=C(CCCCc1cn(Cc2ccc3ccccc3c2)nn1)NO | inactive | inactive | inactive | – | GI50 [10]: 5680 nM; GI50 [12]: 6640 nM |
| 3580 nM | inactive | – | – | O=C(CCCCc1cn(Cc2ccccc2Br)nn1)NO | – | inactive | inactive | inactive | growth inhibition (GI) [5]: inactive; growth inhibition (GI) [7]: inactive; growth inhibition (GI) [13]: inactive |
| 58 nM | inactive | 3140 nM | 1190 nM | O=C(CCCCc1cn(Cc2cccc(-c3ccccc3)c2)nn1)NO | – | – | – | – | GI50 [10]: 4650 nM; GI50 [14]: 1130 nM; GI50 [15]: 1470 nM; GI50 [12]: 3050 nM; GI50 [16]: 3850 nM |
| 2210 nM | inactive | – | – | O=C(CCCCc1cn(Cc2ccc(Cl)cc2)nn1)NO | – | – | – | – | – |
| 159 nM | inactive | 9940 nM | 5620 nM | COc1ccc(Br)c(Cn2cc(CCCCC(=O)NO)nn2)c1 | inactive | inactive | inactive | inactive | growth inhibition (GI) [5]: inactive |
| 645 nM | inactive | – | – | O=C(CCCCc1cn(Cc2ccc(F)cc2)nn1)NO | – | – | – | – | – |
| 1220 nM | inactive | – | – | O=C(CCCCc1cn(Cc2ccc(F)cc2F)nn1)NO | – | – | – | – | – |
| 807 nM | inactive | – | – | O=C(CCCCc1cn(Cc2ccccc2Cn2cc(CCCCC(=O)NO)nn2)nn1)NO | – | – | – | – | – |
| 701 nM | inactive | – | – | N#Cc1ccc(Cn2cc(CCCCC(=O)NO)nn2)cc1 | – | – | – | – | – |
| 122 nM | inactive | 7690 nM | 4490 nM | O=C(CCCCc1cn(Cc2ccc(Oc3ccccc3)cc2)nn1)NO | – | inactive | inactive | – | GI50 [10]: 9030 nM; GI50 [12]: 7770 nM |
| 252 nM | inactive | 8040 nM | 7890 nM | COc1cc(Cn2cc(CCCCC(=O)NO)nn2)cc(OC)c1 | inactive | inactive | inactive | inactive | GI50 [10]: 6800 nM |
| 1900 nM | inactive | – | – | O=C(CCCCc1cn(Cc2ccc3c(c2)OCO3)nn1)NO | – | – | – | – | – |
| 202 nM | inactive | 2690 nM | 1210 nM | O=C(CCCCc1cn(Cc2ccc(-c3ccccc3)cc2)nn1)NO | – | – | – | – | GI50 [10]: 2990 nM; GI50 [14]: 5480 nM; GI50 [15]: 2150 nM; GI50 [12]: 1800 nM; GI50 [16]: 3720 nM |
| 5130 nM | – | – | – | O=C(CCCCn1cc(-c2ccccc2)nn1)NO | inactive | – | inactive | inactive | GI50 [15]: 7690 nM; growth inhibition (GI) [5]: inactive; growth inhibition (GI) [7]: inactive; growth inhibition (GI) [13]: inactive |
| 396 nM | inactive | 6650 nM | – | O=C(CCCCc1cn(Cc2cccc(Br)c2)nn1)NO | inactive | inactive | inactive | inactive | growth inhibition (GI) [5]: inactive; growth inhibition (GI) [7]: inactive |
